pKd: −log10 of the molar value. Calls of active or inactive are those of the source. The calls are words filed in the database; no cut-off is given here.
What was measured:
[1] = test system: ALK tyrosine kinase receptor (Homo sapiens), Q9UM73 [L1196M]; assay: Inhibition of ALK L1196M mutant (unknown origin) assessed as remaining activity at 1 uM by Kinome scan method relative to control
How it was run: (§1)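 Active-site-dependent competition-binding (KINOMEscan) panel of 468 kinases, test compound at 1 μM (from a 10 mM DMSO stock). Read-out is ctrl% = (test signal − positive control signal)/(negative control signal − positive control signal) × 100. DMSO is the negative control (100%) and a control compound is the positive control (0%). Lower ctrl% means tighter binding.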

[2] = target: Dual specificity mitogen-activated protein kinase kinase 6 (Homo sapiens) (UniProt P52564); assay: Inhibition of MEK6 (unknown origin) assessed as remaining activity at 1 uM by Kinome scan method relative to control
[3] = target: Serine/threonine-protein kinase DCLK3 (Homo sapiens) (UniProt Q9C098); assay: Inhibition of DCAMKL3 (unknown origin) assessed as remaining activity at 1 uM by Kinome scan method relative to control
[4] = target: Dual serine/threonine and tyrosine protein kinase (Homo sapiens) (UniProt Q6XUX3); assay: Inhibition of RIPK5 (unknown origin) assessed as remaining activity at 1 uM by Kinome scan method relative to control
[5] = target: Phosphatidylinositol 4-phosphate 5-kinase type-1 gamma (Homo sapiens, UniProt O60331); assay: Binding affinity to PIP5K1C (unknown origin) assessed as dissociation constant
[6] = target: Tyrosine-protein kinase receptor Tie-1 (Homo sapiens) (UniProt P35590); assay: Inhibition of TIE1 (unknown origin) assessed as remaining activity at 1 uM by Kinome scan method relative to control
[7] = target: Proto-oncogene tyrosine-protein kinase ROS (Homo sapiens) (UniProt P08922); assay: Inhibition of ROS1 (unknown origin) assessed as remaining activity at 1 uM by Kinome scan method relative to control
[8] = target: Dual specificity mitogen-activated protein kinase kinase 2 (Homo sapiens) (UniProt P36507); assay: Inhibition of MEK2 (unknown origin) assessed as remaining activity at 1 uM by Kinome scan method relative to control
[9] = target: Serine/threonine-protein kinase TBK1 (Homo sapiens) (UniProt Q9UHD2); assay: Inhibition of TBK1 (unknown origin) assessed as remaining activity at 1 uM by Kinome scan method relative to control
[10] = target: Myosin light chain kinase family member 4 (Homo sapiens) (UniProt Q86YV6); assay: Inhibition of MYLK4 (unknown origin) assessed as remaining activity at 1 uM by Kinome scan method relative to control
How it was run: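 KINOMEscan active-site competition binding assay at 1 μM against 468 kinases. Ctrl% = (test − positive control)/(negative control DMSO − positive control) × 100; lower values mean tighter binding.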

[11] = target: Citron Rho-interacting kinase (Homo sapiens) (UniProt O14578); assay: Inhibition of CIT (unknown origin) assessed as remaining activity at 1 uM by Kinome scan method relative to control
How it was run: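 Active-site-dependent competition-binding profiling (KINOMEscan) at 1 μM against a 468-kinase panel; compound supplied from a 10 mM DMSO stock. Read-out is ctrl% = (test signal − positive control signal)/(negative control signal − positive control signal) × 100. DMSO is the negative control (100%) and a control compound the positive control (0%). Lower ctrl% means tighter binding.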

[12] = target: Mitogen-activated protein kinase 3 (Homo sapiens) (UniProt P27361); assay: Inhibition of ERK1 (unknown origin) assessed as remaining activity at 1 uM by Kinome scan method relative to control
[13] = test system: Phosphatidylinositol 4,5-bisphosphate 3-kinase catalytic subunit alpha isoform (Homo sapiens), P42336 [E542K]; assay: Inhibition of PIK3CA E542K mutant (unknown origin) assessed as remaining activity at 1 uM by Kinome scan method relative to control
[14] = target: Ribosomal protein S6 kinase alpha-2 (Homo sapiens) (UniProt Q15349); assay: Inhibition of N-terminal kinase domain RSK3 (unknown origin) assessed as remaining activity at 1 uM by Kinome scan method relative to control
[15] = test system: Receptor-type tyrosine-protein kinase FLT3 (Homo sapiens), P36888 [D835H]; assay: Inhibition of FLT3 D835H mutant (unknown origin) assessed as remaining activity at 1 uM by Kinome scan method relative to control
[16] = target: Tyrosine-protein kinase receptor TYRO3 (Homo sapiens) (UniProt Q06418); assay: Inhibition of TYRO3 (unknown origin) assessed as remaining activity at 1 uM by Kinome scan method relative to control
[17] = target: Insulin receptor (Homo sapiens) (UniProt P06213); assay: Inhibition of INSR (unknown origin) assessed as remaining activity at 1 uM by Kinome scan method relative to control
Mus musculus = assay: Protection against APAP induced liver injury in mouse assessed as continual expansion of centrilobular necrotic lesions at 1 mg/kg, ip administered at 2.5 hrs by H&E staining; type: functional, organism-based
[18] = target: Dual specificity mitogen-activated protein kinase kinase 5 (Homo sapiens) (UniProt Q13163); assay: Inhibition of MEK5 (unknown origin) assessed as remaining activity at 1 uM by Kinome scan method relative to control
[19] = target: Ribosomal protein S6 kinase alpha-3 (Homo sapiens) (UniProt P51812); assay: Inhibition of C-terminal kinase domain RSK2 (unknown origin) assessed as remaining activity at 1 uM by Kinome scan method relative to control; how it was run: as §1
[20] = target: Tyrosine-protein kinase HCK (Homo sapiens) (UniProt P08631); assay: Inhibition of HCK (unknown origin) assessed as remaining activity at 1 uM by Kinome scan method relative to control
HepG2 = assay: Inhibition of Flag-tagged MST1 Y101F/D109A mutant (unknown origin) in human HepG2 cells assessed as MOB1 phosphorylation level at 0.3 to 10 uM by immunoblot analysis; type: cell-based; conditions: dose 0.3-10 µM
[21] = target: Serine/threonine-protein kinase Sgk1 (Homo sapiens) (UniProt O00141); assay: Inhibition of SGK (unknown origin) assessed as remaining activity at 1 uM by Kinome scan method relative to control
[22] = target: Mitogen-activated protein kinase kinase kinase 15 (Homo sapiens) (UniProt Q6ZN16); assay: Inhibition of MAP3K15 (unknown origin) assessed as remaining activity at 1 uM by Kinome scan method relative to control
[23] = target: Bone morphogenetic protein receptor type-1A (Homo sapiens) (UniProt P36894); assay: Inhibition of BMPR1A (unknown origin) assessed as remaining activity at 1 uM by Kinome scan method relative to control; how it was run: as §1
[24] = target: Macrophage-stimulating protein receptor (Homo sapiens) (UniProt Q04912); assay: Inhibition of MST1R (unknown origin) assessed as remaining activity at 1 uM by Kinome scan method relative to control
[25] = target: Serine/threonine-protein kinase NLK (Homo sapiens) (UniProt Q9UBE8); assay: Inhibition of NLK (unknown origin) assessed as remaining activity at 1 uM by Kinome scan method relative to control
[26] = target: Tyrosine-protein kinase Fgr (Homo sapiens) (UniProt P09769); assay: Inhibition of FGR (unknown origin) assessed as remaining activity at 1 uM by Kinome scan method relative to control

Serine/threonine-protein kinase DCLK3 (Homo sapiens), sequence (Q9C098 whole entry): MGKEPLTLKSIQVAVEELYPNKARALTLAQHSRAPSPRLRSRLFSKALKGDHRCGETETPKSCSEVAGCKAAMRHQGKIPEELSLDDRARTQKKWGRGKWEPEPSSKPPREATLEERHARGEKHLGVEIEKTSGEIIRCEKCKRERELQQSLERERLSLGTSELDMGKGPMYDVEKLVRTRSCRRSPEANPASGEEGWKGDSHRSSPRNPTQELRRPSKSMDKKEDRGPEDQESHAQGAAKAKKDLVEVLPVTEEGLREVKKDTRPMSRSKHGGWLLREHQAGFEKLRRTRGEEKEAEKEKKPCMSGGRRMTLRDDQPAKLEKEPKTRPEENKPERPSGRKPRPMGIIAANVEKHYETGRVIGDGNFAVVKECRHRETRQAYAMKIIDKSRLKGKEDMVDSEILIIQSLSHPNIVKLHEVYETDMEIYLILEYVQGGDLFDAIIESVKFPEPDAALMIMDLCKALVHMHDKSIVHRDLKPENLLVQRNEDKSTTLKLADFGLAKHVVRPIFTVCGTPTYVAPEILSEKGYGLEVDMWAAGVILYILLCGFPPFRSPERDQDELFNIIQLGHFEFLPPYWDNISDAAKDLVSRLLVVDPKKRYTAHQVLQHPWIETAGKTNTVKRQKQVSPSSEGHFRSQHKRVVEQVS
Serine/threonine-protein kinase NLK (Homo sapiens), sequence (Q9UBE8 whole entry): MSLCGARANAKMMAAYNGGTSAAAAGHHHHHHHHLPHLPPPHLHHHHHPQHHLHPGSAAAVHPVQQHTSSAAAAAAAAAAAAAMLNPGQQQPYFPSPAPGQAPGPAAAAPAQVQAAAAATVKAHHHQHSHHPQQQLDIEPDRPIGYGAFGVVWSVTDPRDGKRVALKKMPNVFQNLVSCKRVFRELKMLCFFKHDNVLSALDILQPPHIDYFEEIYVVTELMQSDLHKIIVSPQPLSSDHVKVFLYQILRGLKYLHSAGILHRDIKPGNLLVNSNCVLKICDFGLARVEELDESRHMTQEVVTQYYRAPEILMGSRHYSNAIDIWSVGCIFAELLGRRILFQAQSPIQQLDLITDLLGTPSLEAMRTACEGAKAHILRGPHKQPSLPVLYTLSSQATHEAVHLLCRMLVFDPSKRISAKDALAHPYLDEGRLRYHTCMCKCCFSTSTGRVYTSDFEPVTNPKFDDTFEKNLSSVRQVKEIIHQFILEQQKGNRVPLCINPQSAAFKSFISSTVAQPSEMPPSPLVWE
Tyrosine-protein kinase receptor Tie-1 (Homo sapiens), sequence (P35590 whole entry): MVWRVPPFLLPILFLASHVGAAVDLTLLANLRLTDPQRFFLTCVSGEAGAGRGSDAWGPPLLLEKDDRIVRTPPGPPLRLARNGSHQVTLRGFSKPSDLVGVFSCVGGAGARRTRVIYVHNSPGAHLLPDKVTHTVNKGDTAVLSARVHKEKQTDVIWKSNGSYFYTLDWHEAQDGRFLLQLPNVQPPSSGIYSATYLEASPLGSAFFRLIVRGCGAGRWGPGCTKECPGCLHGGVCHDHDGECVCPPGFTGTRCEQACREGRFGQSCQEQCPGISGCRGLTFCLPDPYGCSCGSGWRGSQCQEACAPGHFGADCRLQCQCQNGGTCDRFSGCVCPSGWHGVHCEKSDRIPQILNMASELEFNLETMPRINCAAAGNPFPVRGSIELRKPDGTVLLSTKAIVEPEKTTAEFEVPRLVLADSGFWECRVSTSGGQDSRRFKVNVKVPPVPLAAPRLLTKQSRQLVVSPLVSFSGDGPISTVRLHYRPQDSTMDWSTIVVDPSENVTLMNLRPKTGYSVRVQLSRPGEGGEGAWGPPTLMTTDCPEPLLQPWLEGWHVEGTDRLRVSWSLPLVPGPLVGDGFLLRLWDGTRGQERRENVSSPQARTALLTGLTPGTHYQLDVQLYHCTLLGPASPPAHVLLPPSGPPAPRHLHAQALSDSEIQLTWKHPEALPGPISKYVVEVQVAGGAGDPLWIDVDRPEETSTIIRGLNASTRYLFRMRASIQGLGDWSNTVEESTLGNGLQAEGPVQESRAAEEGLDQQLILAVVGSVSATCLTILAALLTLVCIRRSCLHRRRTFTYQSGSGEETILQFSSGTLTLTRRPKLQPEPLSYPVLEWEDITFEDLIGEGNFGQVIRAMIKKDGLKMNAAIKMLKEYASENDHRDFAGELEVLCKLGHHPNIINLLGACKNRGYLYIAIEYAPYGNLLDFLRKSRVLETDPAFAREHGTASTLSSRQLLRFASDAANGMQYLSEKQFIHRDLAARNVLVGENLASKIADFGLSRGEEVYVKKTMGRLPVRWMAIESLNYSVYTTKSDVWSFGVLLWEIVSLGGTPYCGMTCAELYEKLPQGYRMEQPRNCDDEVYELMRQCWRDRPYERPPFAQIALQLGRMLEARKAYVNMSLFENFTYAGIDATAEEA
Mitogen-activated protein kinase 3 (Homo sapiens), sequence (P27361 whole entry, canonical isoform): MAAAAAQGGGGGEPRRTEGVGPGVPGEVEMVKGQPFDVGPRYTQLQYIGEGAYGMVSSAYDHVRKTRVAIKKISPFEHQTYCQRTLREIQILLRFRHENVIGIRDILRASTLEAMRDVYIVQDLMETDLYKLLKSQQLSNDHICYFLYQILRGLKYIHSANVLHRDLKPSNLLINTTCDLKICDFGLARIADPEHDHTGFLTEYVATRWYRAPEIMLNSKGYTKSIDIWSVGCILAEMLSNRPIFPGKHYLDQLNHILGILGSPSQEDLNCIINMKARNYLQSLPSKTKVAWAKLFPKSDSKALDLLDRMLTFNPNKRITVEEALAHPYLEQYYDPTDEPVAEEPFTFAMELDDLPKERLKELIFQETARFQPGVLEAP
Proto-oncogene tyrosine-protein kinase ROS (Homo sapiens), sequence (P08922 whole entry): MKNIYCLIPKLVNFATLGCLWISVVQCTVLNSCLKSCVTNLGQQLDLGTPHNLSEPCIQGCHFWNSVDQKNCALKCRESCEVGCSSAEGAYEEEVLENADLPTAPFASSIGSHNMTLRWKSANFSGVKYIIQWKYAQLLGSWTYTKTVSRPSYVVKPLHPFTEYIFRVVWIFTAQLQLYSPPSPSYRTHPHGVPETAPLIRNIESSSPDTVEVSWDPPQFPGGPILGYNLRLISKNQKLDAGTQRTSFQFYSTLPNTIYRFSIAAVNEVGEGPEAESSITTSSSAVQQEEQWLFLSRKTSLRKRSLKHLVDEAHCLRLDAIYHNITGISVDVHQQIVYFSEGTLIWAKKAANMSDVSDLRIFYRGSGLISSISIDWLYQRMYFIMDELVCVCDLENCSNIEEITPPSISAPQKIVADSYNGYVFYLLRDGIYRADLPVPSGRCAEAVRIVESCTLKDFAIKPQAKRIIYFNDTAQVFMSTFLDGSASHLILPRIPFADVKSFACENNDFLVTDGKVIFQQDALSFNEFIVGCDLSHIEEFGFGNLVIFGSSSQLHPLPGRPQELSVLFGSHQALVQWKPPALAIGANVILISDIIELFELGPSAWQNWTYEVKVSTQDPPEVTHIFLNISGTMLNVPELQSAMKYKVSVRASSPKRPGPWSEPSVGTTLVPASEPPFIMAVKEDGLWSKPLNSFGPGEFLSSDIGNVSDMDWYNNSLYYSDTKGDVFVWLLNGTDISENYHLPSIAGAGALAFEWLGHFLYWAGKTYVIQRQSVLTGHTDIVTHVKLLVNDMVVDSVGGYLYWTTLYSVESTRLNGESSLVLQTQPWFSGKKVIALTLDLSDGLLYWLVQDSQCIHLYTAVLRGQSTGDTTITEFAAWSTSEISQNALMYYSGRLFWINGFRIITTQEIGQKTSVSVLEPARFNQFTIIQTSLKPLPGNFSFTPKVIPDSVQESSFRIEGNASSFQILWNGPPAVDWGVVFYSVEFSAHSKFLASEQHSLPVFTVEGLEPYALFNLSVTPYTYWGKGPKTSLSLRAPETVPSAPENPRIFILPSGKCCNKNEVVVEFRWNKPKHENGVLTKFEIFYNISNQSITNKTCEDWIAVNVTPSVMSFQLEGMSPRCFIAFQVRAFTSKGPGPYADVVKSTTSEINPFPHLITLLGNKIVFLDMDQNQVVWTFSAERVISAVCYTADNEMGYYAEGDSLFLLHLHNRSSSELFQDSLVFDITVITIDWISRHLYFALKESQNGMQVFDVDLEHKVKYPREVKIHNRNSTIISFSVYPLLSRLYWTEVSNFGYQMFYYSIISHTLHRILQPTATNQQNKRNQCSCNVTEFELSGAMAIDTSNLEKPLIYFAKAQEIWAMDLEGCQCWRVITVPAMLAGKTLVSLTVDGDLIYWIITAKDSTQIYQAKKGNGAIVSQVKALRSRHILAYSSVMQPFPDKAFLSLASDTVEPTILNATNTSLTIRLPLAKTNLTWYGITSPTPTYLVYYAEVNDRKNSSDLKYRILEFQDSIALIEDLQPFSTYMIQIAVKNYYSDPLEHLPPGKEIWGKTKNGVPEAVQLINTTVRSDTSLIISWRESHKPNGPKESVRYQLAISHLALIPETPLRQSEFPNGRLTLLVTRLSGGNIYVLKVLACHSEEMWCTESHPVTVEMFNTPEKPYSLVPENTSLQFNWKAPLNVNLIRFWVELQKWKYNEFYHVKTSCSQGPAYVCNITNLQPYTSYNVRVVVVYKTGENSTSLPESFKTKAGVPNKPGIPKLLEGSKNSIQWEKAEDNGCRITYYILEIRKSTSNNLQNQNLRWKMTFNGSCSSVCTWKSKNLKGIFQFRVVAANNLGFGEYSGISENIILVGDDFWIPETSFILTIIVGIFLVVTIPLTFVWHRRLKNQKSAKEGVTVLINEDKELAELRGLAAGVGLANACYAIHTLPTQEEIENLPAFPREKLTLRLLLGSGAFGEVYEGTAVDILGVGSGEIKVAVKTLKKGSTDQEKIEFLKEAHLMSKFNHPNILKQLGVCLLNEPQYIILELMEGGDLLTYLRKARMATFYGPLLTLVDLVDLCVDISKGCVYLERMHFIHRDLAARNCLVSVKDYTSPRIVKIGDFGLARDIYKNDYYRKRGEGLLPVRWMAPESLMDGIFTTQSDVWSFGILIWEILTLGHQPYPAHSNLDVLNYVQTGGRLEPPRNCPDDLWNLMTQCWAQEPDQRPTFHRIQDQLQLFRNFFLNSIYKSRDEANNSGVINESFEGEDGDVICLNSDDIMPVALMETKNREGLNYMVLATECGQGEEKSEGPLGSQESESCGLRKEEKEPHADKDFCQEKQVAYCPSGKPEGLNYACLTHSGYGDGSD

CN1C(=O)c2sccc2N(C)c2nc(Nc3ccc(S(N)(=O)=O)cc3)ncc21 was tested, and the Activity [1] was 100%, the Activity [2] was 100% and the Activity [3] was 100%. For the same compound, the Activity [4] was 45%, the pKd [5] was 7.11 and the Activity [6] was 100%. For the same compound, the Activity [7] was 100%, the Activity [8] was 99% and the Activity [9] was 90%. It also gave an Activity [10] of 89%, an Activity [11] of 96% and an Activity [12] of 100%. It also gave an Activity [13] of 48%, an Activity [14] of 97% and an Activity [15] of 67%. For the same compound, the Activity [16] was 100%, the Activity [17] was 98% and the Activity (Mus musculus) was “Active”. For the same compound, the Activity [18] was 79%, the Activity [19] was 66% and the Activity [20] was 100%. The inhibition (HepG2) was “Active”, the Activity [21] was 96% and the Activity [22] was 67%. For the same compound, the Activity [23] was 70%, the Activity [24] was 96% and the Activity [25] was 85%. The Activity [26] was 56%.

— ChEMBL document CHEMBL5705905, “Pharmacological targeting of kinases MST1 and MST2 augments tissue repair and regeneration” (Sci Transl Med, 2016)
